Laboratory results from ChEMBL document CHEMBL3779871, “4,5-Diarylisoxazol-3-carboxylic acids: A new class of leukotriene biosynthesis inhibitors potentially targeting 5-lipoxygenase-activating protein (FLAP)” (Eur J Med Chem, 2016).

Legend:
[1] = molecular target: T1, Arachidonate 5-lipoxygenase-activating protein (Homo sapiens) (UniProt P20292); experiment: Inhibition of FLAP in Ca+2 ionophore A23187 stimulated human neutrophils assessed as remaining 5-LO activity preincubated for 15 mins at 10 uM measured after 10 mins by RP-HPLC analysis
T1 sequence (whole entry): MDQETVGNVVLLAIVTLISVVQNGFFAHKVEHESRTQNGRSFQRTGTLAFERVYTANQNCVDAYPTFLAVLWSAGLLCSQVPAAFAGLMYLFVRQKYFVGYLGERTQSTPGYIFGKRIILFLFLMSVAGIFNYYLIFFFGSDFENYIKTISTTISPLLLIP

[2] = Acute cytotoxicity against human neutrophils assessed as cell viability measured for 30 mins by trypan blue exclusion method; assay type: cell-based; details: neutrophil, 0.5 h
Outline: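 Neutrophils isolated from healthy donor blood by dextran sedimentation and Nycoprep centrifugation, then resuspended in PBS pH 7.4 with 1 mg/ml glucose and 1 mM CaCl₂. Cells were kept 30 min at 37 °C with compound, and cell integrity was read by trypan blue exclusion on an automated counter.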

[3] = molecular target: T2, Arachidonate 5-lipoxygenase-activating protein (Homo sapiens, UniProt P20292); experiment: Inhibition of FLAP in Ca+2 ionophore A23187 stimulated human neutrophils assessed as 5-LO product formation preincubated for 15 mins measured after 10 mins by RP-HPLC analysis
T2 sequence (P20292 whole entry): T1 sequence (whole entry)

[4] = molecular target: T3, Polyunsaturated fatty acid 5-lipoxygenase (Homo sapiens, UniProt P09917); experiment: Inhibition of recombinant human 5-LO expressed in Escherichia coli BL21 assessed as 5-LO product formation preincubated for 15 mins followed by addition of arachidonic acid as substrate measured after 10 mins by RP-HPLC analysis
T3 sequence (P09917 whole entry): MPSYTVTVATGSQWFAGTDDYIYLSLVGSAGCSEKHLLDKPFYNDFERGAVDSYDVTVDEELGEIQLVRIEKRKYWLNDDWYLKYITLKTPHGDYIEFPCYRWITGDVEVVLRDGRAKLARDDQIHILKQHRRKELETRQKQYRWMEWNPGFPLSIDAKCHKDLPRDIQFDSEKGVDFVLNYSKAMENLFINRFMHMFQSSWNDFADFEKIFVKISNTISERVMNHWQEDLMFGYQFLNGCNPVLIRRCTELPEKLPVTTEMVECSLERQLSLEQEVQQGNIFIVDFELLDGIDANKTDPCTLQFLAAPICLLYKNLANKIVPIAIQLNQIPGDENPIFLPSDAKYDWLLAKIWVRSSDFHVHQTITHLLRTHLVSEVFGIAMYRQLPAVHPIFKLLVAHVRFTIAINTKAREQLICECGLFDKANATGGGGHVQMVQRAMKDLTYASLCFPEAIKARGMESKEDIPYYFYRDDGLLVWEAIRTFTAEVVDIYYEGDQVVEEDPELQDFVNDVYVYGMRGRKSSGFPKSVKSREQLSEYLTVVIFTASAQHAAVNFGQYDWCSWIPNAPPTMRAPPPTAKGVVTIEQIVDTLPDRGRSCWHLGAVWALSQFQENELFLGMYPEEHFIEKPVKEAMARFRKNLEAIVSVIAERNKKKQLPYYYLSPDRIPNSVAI
Outline: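 Semi-purified 5-LO was diluted in ice-cold PBS with 1 mM EDTA and 1 mM ATP, then held 15 min at 4 °C with compound or 0.1% DMSO. After a 30 s prewarm at 37 °C, 2 mM CaCl₂ plus 20 arachidonic acid were added for 10 min at 37 °C. The reaction was stopped with methanol, and LTB₄ all-trans isomers plus 5-H(P)ETE were read by RP-HPLC. IC₅₀ is n = 3–4 in duplicates.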

COc1cc(OCc2ccccc2C)ccc1-c1onc(C)c1-c1ccc(Cl)cc1
Activity [1]: 81.3% | Activity [2]: Non-toxic

CCOC(=O)c1noc(-c2ccc(OCc3cccc(F)c3)cc2)c1-c1ccc(Cl)cc1
Activity [1]: 55.3% | Activity [2]: Non-toxic

O=C(O)c1noc(-c2ccc(OCc3cccc(F)c3)cc2)c1-c1ccc(Cl)cc1
Activity [1]: 19.6% | Activity [2]: Non-toxic | IC50 [3]: 1300 nM

Cc1ccc(COc2ccc(-c3onc(C(=O)O)c3-c3ccc(Cl)cc3)cc2)cc1
Activity [1]: 15.7% | Activity [2]: Non-toxic | IC50 [3]: 1400 nM

Cc1ccccc1COc1ccc(-c2onc(C)c2-c2ccc(Cl)cc2)c(O)c1
Activity [1]: 3% | Activity [2]: Non-toxic

O=C(O)c1noc(-c2ccc(OCc3ccccc3Cl)cc2)c1-c1ccc(Cl)cc1
Activity [1]: 5.1% | Activity [2]: Non-toxic | IC50 [3]: 1200 nM

CC(c1cc2ccccc2s1)N(O)C(N)=O (stereo not drawn) [ZILEUTON]
Activity [1]: 6.7% | Activity [2]: Non-toxic

CCOC(=O)c1noc(-c2ccc(OCc3ccccc3C)cc2)c1-c1ccc(Cl)cc1
Activity [1]: 71.9% | Activity [2]: Non-toxic | IC50 [3]: > 10000 nM

CCOC(=O)c1noc(-c2ccc(OCc3ccc(C)cc3)cc2)c1-c1ccc(Cl)cc1
Activity [1]: 61.4% | Activity [2]: Non-toxic

Cc1ccccc1COc1ccc(-c2onc(C)c2-c2ccc(Cl)cc2)cc1
Activity [1]: 102% | Activity [2]: Non-toxic

O=C(O)c1noc(-c2ccc(OCc3ccccc3C(F)(F)F)cc2)c1-c1ccc(Cl)cc1
Activity [1]: 5.5% | Activity [2]: Non-toxic | IC50 [3]: 770 nM

O=C(O)c1noc(-c2ccc(OCc3ccc4ccccc4n3)cc2)c1-c1ccc(Cl)cc1
Activity [1]: 2.7% | Activity [2]: Non-toxic | IC50 [3]: 240 nM

N#Cc1cccc(COc2ccc(-c3onc(C(=O)O)c3-c3ccc(Cl)cc3)cc2)c1
Activity [1]: 6.9% | Activity [2]: Non-toxic | IC50 [3]: 4100 nM

O=C(O)c1noc(-c2ccc(OCc3nc4ccccc4s3)cc2)c1-c1ccc(Cl)cc1
IC50 [4]: > 10000 nM | Activity [1]: 2% | Activity [2]: Non-toxic | IC50 [3]: 240 nM

Cc1ccccc1COc1ccc(-c2onc(C(=O)O)c2-c2ccc(Cl)cc2)cc1
Activity [1]: 13.1% | Activity [2]: Non-toxic | IC50 [3]: 1700 nM

O=C(O)c1noc(-c2ccc(OCc3ccccn3)cc2)c1-c1ccc(Cl)cc1
Activity [1]: 8.4% | Activity [2]: Non-toxic | IC50 [3]: 4100 nM
